Measured values published in ChEMBL document CHEMBL1131173, “Alkoxypsoralens, novel nonpeptide blockers of Shaker-type K+ channels: synthesis and photoreactivity” (J Med Chem, 1998).

Assays:
[1] = target: T1, Potassium voltage-gated channel subfamily A member 1 (Homo sapiens, UniProt Q09470); experiment: Selectivity of K+ current blockade given by Bk/BNa in Xenopus laevis; type: functional
Outline: (§1)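 On the Ranvier node, compound was tested at 25 µM. Steady-state K+ current block (BK) was normalized to currents in normal bathing medium. Peak Na+ current block was measured at 70 mV pulse amplitude and normalized the same way. Selectivity S = BK/BNa.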

Nucleic Acid [2] = experiment: Photobinding to Poly(dA-dT)-Poly(dA-dT)-DNA after UV-A irradiation; type: nucleic-acid assay
Outline: (§2)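 Poly(dA-dT)-poly(dA-dT) at 10 µM in 0.1 M MOPS, pH 7.0, with compound at a 1:1 compound:DNA ratio. Samples were kept 30 min in the dark or irradiated 30 min at 365 nm (4.5 mW/cm2, 8.1 J/cm2). Melting profiles gave ΔTm = Tm(DNA+drug) − Tm(DNA), as the mean of three determinations.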

[3] = compound was tested for production of singlet oxygen, measured as decrease in absorbance of N,N-dimethyl-p-nitrosoaniline (RNO) at 440 nm after 5 hr of UV-A irradiation; type: ADME; conditions: 10 µM
Outline: (§3)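 Singlet oxygen generation by compound at 10 µM in O2-saturated solution, read as RNO bleaching. Absorbance decrease was measured at 440 nm after 5 h of UV-A irradiation (4.5 mW/cm2, incident dose 81 J/cm2).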

[4] = target: T1, Potassium voltage-gated channel subfamily A member 1; experiment: K+ channel blocking activity as blockade at 25 uM in Xenopus laevis Ranvier nodes; type: functional; outline: as §1
Nucleic Acid [5] = experiment: Photobinding to Poly(dA-dT)-Poly(dA-dT)-DNA in dark, determined by the shift of thermal transition temperature; type: nucleic-acid assay; outline: as §2
Artemia salina [6] = experiment: Photoinduced dose modification against nauplii of Artemia salina; type: functional
Outline: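 Artemia salina nauplii were collected 48 h after hatching, ten per vial in 3 mL seawater, with compound from 100 nM upward; methanol was the vehicle. Vials were incubated at 25 °C under daylight or with added UV-A (1.3 mW/cm2, incident dose 112 J/cm2). Dead nauplii were counted at 24 h to give LC50. Assays were run in triplicate.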

[7] = Compound was tested for production of singlet oxygen, measured as decrease in absorbance of N,N-dimethyl-p-nitrosoaniline (RNO) at 440 nm after 5 hr of UV-A irradiation; type: ADME; conditions: 10 µM; outline: as §3
[8] = (§4) Compound was tested for in vitro phototoxicity against nauplii of Artemia salina in daylight
Outline: (§5)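 Artemia salina nauplii were hatched for 48 h, and ten per vial were placed in 3 mL seawater containing compound from 100 nM upward in methanol. Incubation was at 25 °C either under daylight or under added UV-A (1.3 mW/cm2, incident dose 112 J/cm2). Dead nauplii were counted at 24 h to give LC50. Run in triplicate.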

[9] = (§6) Compound was tested for in vitro phototoxicity against nauplii of Artemia salina after UV-irradiation; outline: as §5
Artemia salina [10] = experiment: as §4; type: functional; conditions: light or radiation study; outline: as §5
Artemia salina [11] = experiment: as §6; type: functional; conditions: light or radiation study; outline: as §5
[12] = target: Potassium voltage-gated channel subfamily A member 3 (Mus musculus, UniProt P16390); experiment: Blockade of peak Kv1.3 potassium currents; type: functional
Outline: (§7)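 Channels expressed in mammalian cells and recorded by whole-cell patch clamp. Each compound was applied at several concentrations, and the apparent dissociation constant Kd was calculated for block of peak K+ current.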

[13] = target: T2, Voltage-gated potassium channel KCNC1 (Homo sapiens, UniProt P48547); experiment: Blockade of peak K+ currents against Kv3.1 gene; type: functional; outline: as §7
T2 sequence (P48547 whole entry): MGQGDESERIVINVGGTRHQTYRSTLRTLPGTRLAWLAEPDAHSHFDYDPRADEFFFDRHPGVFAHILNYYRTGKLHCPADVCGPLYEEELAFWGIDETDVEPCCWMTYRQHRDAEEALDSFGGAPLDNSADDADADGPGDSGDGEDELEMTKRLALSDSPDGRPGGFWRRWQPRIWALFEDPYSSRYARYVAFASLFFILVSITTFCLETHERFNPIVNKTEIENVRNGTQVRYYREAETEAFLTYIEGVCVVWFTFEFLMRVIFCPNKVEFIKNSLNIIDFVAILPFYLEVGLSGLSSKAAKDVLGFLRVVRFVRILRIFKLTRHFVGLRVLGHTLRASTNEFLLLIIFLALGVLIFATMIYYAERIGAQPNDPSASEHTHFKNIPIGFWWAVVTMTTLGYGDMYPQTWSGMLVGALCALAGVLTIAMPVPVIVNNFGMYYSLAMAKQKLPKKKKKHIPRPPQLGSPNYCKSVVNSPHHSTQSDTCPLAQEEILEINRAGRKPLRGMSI

[14] = target: Potassium voltage-gated channel subfamily A member 2 (Homo sapiens, UniProt P16389); experiment: Blockade of peak K+ currents against Kv1.2 gene; type: functional; outline: as §7
[15] = target: T1, Potassium voltage-gated channel subfamily A member 1; experiment: Blockade of peak K+ currents against Kv1.1 gene; type: functional; outline: as §7
[16] = target: Potassium voltage-gated channel subfamily A member 6 (Homo sapiens, UniProt P17658); experiment: Blockade of peak K+ currents against Kv1.6 gene; type: functional
Outline: (§8)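 Whole-cell patch-clamp recording of cloned channels expressed in mammalian cells. Each compound was tested at several concentrations, and an apparent Kd for block of peak K+ current was calculated.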

[17] = target: Potassium voltage-gated channel subfamily A member 5 (Homo sapiens, UniProt P22460); experiment: Blockade of peak K+ currents against Kv1.5 gene; type: functional; outline: as §8
[18] = Compound was tested for production of single oxygen, measured as decrease in absorbance of N,N-dimethyl-p-nitrosoaniline (RNO) at 440 nm after 5 hr of UV-A irradiation; type: ADME; conditions: 10 µM
Outline: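 Singlet oxygen from compound at 10 µM was measured in O2-saturated solution by bleaching of N,N-dimethyl-p-nitrosoaniline. The read-out was the fall in absorbance at 440 nm after 5 h of UV-A (4.5 mW/cm2, incident dose 81 J/cm2).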

T1 sequence (Q09470 whole entry): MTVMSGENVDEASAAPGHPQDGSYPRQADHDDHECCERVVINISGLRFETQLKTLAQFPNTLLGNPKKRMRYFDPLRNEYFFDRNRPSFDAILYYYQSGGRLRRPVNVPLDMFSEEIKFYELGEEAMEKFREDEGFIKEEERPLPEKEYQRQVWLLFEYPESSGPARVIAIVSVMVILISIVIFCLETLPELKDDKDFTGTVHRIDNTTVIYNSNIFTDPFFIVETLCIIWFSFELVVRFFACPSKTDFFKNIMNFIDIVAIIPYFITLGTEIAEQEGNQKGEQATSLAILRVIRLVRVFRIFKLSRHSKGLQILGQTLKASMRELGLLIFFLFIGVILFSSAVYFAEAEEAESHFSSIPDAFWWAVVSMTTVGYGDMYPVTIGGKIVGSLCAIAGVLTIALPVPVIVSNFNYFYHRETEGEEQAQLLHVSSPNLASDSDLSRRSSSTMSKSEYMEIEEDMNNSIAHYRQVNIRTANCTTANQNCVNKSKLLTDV
Potassium voltage-gated channel subfamily A member 2, sequence (P16389 whole entry): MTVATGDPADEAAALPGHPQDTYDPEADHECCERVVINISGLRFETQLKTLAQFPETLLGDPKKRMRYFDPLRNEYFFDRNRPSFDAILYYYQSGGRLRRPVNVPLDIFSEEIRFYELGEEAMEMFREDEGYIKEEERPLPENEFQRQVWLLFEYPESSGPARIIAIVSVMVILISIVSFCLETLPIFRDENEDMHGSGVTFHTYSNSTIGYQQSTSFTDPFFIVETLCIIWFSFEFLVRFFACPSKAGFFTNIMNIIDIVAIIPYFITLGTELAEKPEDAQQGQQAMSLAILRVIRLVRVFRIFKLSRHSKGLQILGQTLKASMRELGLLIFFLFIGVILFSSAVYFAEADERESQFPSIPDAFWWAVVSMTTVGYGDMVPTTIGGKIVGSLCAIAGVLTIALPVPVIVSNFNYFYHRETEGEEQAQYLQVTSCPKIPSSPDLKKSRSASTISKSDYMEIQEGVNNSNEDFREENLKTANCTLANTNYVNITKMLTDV
Potassium voltage-gated channel subfamily A member 3, sequence (P16390 whole entry): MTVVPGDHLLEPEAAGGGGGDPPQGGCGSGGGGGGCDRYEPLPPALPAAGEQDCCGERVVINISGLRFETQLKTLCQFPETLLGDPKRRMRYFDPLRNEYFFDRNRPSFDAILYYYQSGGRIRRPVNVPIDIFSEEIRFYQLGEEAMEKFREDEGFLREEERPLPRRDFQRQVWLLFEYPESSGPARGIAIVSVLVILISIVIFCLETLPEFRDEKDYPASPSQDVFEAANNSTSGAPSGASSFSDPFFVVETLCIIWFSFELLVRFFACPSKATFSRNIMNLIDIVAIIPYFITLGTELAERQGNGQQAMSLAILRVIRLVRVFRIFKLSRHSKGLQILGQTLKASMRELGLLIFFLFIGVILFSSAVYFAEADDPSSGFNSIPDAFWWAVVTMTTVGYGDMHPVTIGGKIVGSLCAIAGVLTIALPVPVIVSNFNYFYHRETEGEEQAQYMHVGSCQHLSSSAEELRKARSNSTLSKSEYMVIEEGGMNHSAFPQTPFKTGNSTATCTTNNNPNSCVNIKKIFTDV
Potassium voltage-gated channel subfamily A member 5, sequence (P22460 whole entry): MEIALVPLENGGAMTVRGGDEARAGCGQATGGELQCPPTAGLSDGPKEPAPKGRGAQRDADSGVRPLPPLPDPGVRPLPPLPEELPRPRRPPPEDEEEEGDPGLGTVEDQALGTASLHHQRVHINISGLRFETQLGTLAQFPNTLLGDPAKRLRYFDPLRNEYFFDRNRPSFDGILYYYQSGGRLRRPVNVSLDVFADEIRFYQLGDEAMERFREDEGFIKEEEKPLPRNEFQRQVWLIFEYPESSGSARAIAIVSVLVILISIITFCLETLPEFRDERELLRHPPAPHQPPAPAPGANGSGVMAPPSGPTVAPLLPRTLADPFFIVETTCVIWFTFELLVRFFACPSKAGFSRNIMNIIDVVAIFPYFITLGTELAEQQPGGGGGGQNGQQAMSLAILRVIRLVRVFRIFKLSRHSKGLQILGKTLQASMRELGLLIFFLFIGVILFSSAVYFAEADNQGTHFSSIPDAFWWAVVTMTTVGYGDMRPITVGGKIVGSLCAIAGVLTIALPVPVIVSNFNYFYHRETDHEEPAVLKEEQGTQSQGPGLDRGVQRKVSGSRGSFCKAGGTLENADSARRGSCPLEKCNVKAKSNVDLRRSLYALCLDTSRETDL
Potassium voltage-gated channel subfamily A member 6, sequence (P17658 whole entry): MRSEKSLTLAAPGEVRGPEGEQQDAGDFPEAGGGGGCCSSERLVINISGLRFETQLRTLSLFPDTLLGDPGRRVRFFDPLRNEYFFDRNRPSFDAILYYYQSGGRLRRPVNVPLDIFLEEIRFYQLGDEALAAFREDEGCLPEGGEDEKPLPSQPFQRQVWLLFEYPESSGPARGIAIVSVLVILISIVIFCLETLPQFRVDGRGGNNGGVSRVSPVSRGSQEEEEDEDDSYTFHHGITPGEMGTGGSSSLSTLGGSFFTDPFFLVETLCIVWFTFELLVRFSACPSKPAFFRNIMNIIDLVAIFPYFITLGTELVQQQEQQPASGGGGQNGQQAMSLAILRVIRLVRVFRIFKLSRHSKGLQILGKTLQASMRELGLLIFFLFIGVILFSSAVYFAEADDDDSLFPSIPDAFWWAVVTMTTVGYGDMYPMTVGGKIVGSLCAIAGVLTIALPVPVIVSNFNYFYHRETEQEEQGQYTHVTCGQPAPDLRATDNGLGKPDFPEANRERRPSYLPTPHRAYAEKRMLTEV

Compound	Selectivity [1]	ΔTm (Nucleic Acid [2]) [°C]	BK [4] [%]	ΔTm (Nucleic Acid [5]) [°C]	Dose modification (Artemia salina [6])	LC50 [8] [µM]	LC50 [9] [µM]	other results
CCOCc1c(C)oc2c(C)c3oc(=O)cc(C)c3cc12	6	> 20	55	1				O2 production [3]: 50%
COc1c2occc2cc2ccc(=O)oc12 [METHOXSALEN]	4	10	5	1	>40	> 100	2.2	O2 production [7]: 9%
COCc1c2ccoc2c(OC)c2oc(=O)ccc12	3		14					LC50 (Artemia salina [10]): > 100 µM; LC50 (Artemia salina [11]): > 100 µM
COc1c2c(cc3ccc(=O)oc13)CCO2	5		4					
COCc1c2occc2c(OC)c2ccc(=O)oc12	26	1	35	1		> 100	> 100	Kd [12]: 28 µM; O2 production [3]: 4%
Cc1cc(=O)oc2cc3c(cc12)C(C)CO3 (centres undefined)	22		45		>4			LC50 (Artemia salina [10]): > 100 µM; LC50 (Artemia salina [11]): 25 µM
CC1COc2cc3oc(=O)ccc3cc21 (centres undefined)	3	0.5	23	0.5	>4	> 100	25	O2 production [7]: 100%
CCOc1c2ccoc2c(OCC)c2oc(=O)ccc12	14	0.5	75	0.5		> 100	> 100	Kd [13]: 178 µM; Kd [12]: 28 µM; O2 production [7]: -4%; Kd [14]: 23 µM; Kd [15]: 167 µM
CC[N+](CC)(CC)Cc1c(C)oc2c(C)c3oc(=O)cc(C)c3cc12.[Cl-]	5	16	27	7				O2 production [3]: 66%
COCc1c(C)oc2c(C)c3oc(=O)cc(C)c3cc12	11	> 20	31	0.5	>5	> 100	20	O2 production [3]: 50%
Cc1coc2cc3oc(=O)cc(C)c3cc12	8		25		>150			LC50 (Artemia salina [10]): > 100 µM; LC50 (Artemia salina [11]): 0.7 µM
COc1c2occc2c(COC(C)C)c2ccc(=O)oc12	3		10					
CCOc1cc(OCC)c2c(COC)cc(=O)oc2c1	1.8		35					
COCc1cc(=O)oc2cc3occ(C)c3cc12	17	> 20	52	0.5	>40	> 100	2.5	Kd [13]: 213 µM; Kd [12]: 90 µM; O2 production [7]: 43%; Kd [14]: 18 µM; Kd [15]: 56 µM
COc1c2ccoc2cc2oc(=O)ccc12 [BERGAPTEN]	14	13	52	0.5	>40	> 100	2.5	Kd [13]: 111 µM; Kd [16]: 187 µM; Kd [17]: 177 µM; O2 production [18]: 5%; Kd [12]: 101 µM; Kd [14]: 41 µM; Kd [15]: > 200 µM
CCOCc1c2ccoc2c(OC)c2oc(=O)ccc12	2	1.5	16	2				O2 production [3]: 7%
Cc1coc2cc3oc(=O)cc(CO)c3cc12	4		11					
Cc1coc2cc3oc(=O)ccc3cc12	15	9	63	1	>200	> 100	0.5	O2 production [7]: 71%
COCc1cc(=O)oc2cc3occ(-c4ccccc4)c3cc12	2		27					
O=c1ccc2cc3c(-c4ccccc4)coc3cc2o1	1.4		68					
C=CCOCc1c2ccoc2c(OC)c2oc(=O)ccc12	6		24					
CC[N+](CC)(CC)Cc1c2ccoc2c(OC)c2oc(=O)ccc12	7		20					
CCOc1cc(OCC)c2ccc(=O)oc2c1	0.7		40					
COc1c2ccoc2c(OC)c2oc(=O)ccc12 [ISOPIMPINELLIN]		1		0.5		> 100	> 100	O2 production [3]: -5%
